From ChEMBL document CHEMBL1255303, “In vitro and in vivo antifungal activities of T-2307, a novel arylamidine” (2008)
Values after ≈ are worked out from the molar mass of the structure shown. Active and inactive are the calls of the source. The calls are words filed in the database; no cut-off is given here. Starred links: 1 amine or outer side, 2 acyl side, 3 side chain; linkers in the order of their positions; H or OH if unused. Positions of bridges follow the written chain, without caps; N, C: chain ends. Non-standard residues stand in square brackets, D forms with d. Residues, ends and D or L forms follow the SMILES beside them. *: point of attachment. hTyr(3S-OH,4S-OH,3'-OSO3H) = N[C@H](C(=O)O)[C@H](O)[C@@H](O)c1ccc(O)c(OS(=O)(=O)O)c1; Orn(4R-OH,5R-OH) = O=C([C@H](C[C@@H](O)[C@@H](O)N[*:3])N[*:1])[*:2]; Pro(3S-OH,4S-Me) = C[C@H]1CN[C@H](C(=O)O)[C@H]1O; X1 = CCCCCOc1ccc(-c2cc(-c3ccc(C(=O)*)cc3)no2)cc1; Gln(3R-OH) = NC(=O)C[C@@H](O)[C@H](N)C(=O)O; Hyp = O=C(O)[C@@H]1C[C@@H](O)CN1

Experiments:
Saccharomyces cerevisiae = assay: Antifungal activity against Saccharomyces cerevisiae ATCC 24657 after 48 hrs by broth microdilution method; assay type: functional; conditions: ATCC 24657, 48 h
How it was run: (§1)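 CLSI M27-A2 (yeasts) / M38-A (moulds) broth microdilution in RPMI 1640 buffered to pH 7.0 with 0.165 M MOPS. Malassezia furfur got the same medium supplemented with glucose, bile salts, glycerol, glycerol monostearate and Tween 20. Final inoculum 0.65 × 10^3–2.5 × 10^3 CFU/ml for yeasts and 0.87 × 10^4–3.8 × 10^4 CFU/ml for filamentous fungi. Incubation at 35°C except M. racemosus and F. solani, which were held at 30°C.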

Candida albicans [1] = assay: Antifungal activity against Candida albicans ATCC 64124 after 47 hrs by broth microdilution method; assay type: functional; conditions: ATCC 64124, 47 h
How it was run: (§2)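 Fluconazole-resistant or susceptible-dose-dependent ATCC C. albicans strains were tested by CLSI M27-A2 broth microdilution in RPMI 1640–0.165 M MOPS, pH 7.0, with a final inoculum of 1.1–1.5 × 10^3 CFU/ml at 35°C for about 47 h. MIC was the lowest concentration with a prominent (~50%) turbidity decrease relative to growth control; amphotericin B was read at complete inhibition.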

Candida albicans [2] = assay: Antifungal activity against Candida albicans TIMM 1623 after 48 hrs by broth microdilution method; assay type: functional; conditions: TIMM 1623, 48 h; how it was run: as §1
Fusarium solani = assay: Antifungal activity against Fusarium solani IFO 31093 after 48 hrs by broth microdilution method; assay type: functional; conditions: IFO 31093, 48 h; how it was run: as §1
Candida albicans [3] = assay: Antifungal activity against Candida albicans TIMM 1623 infected ICR mouse assessed as delay in mortality of mouse at 0.2 mg/kg after 6 days; assay type: functional, organism-based; parameters: dose 0.2 mg/kg
How it was run: (§3)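 Male ICR mice, 4 weeks old and SPF, were made neutropenic with intraperitoneal cyclophosphamide. The schedule was 200 mg/kg on day −3 (day −4 for Cryptococcus) plus 100 mg/kg on day +1. Infection was by tail-vein injection of 0.2 ml suspension: C. albicans 3.0 × 10^4, C. neoformans 9.1 × 10^4, A. fumigatus conidia 8.4 × 10^4 CFU/mouse. Drugs were given subcutaneously once daily for 7 days from 2 h post-infection; controls received saline. Groups had 8–10 mice.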

Candida albicans [4] = assay: Antifungal activity against Candida albicans ATCC 64550 after 47 hrs by broth microdilution method; assay type: functional; conditions: ATCC 64550, 47 h
How it was run: (§4)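 Fluconazole-resistant or susceptible-dose-dependent C. albicans ATCC strains were tested by broth microdilution in RPMI 1640-MOPS. Inoculum was 1.1 × 10^3–1.5 × 10^3 CFU/ml, with incubation at 35°C for about 47 h. Yeast MIC was read as about 50% turbidity decrease relative to growth control, except amphotericin B, read at complete inhibition.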

[5] = system: Meyerozyma guilliermondii; assay: Antifungal activity against Candida guilliermondii clinical isolates after 48 hrs by broth microdilution method; assay type: functional
How it was run: (§5)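 Clinical isolates from Japanese hospitals or culture collections were tested by broth microdilution in RPMI 1640-MOPS. Inoculum was 0.57 × 10^3–2.5 × 10^3 CFU/ml for yeasts and 0.4 × 10^4–3.3 × 10^4 CFU/ml for filamentous fungi. Incubation was at 35°C for about 48 h, or 72 h where footnoted. Results were summarised as MIC range, MIC50 and MIC90.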

Aspergillus niger = assay: Antifungal activity against Aspergillus niger NBRC 33023 after 48 hrs by broth microdilution method; assay type: functional; conditions: NBRC 33023, 48 h; how it was run: as §1
Candida albicans [6] = assay: Antifungal activity against Candida albicans ATCC MYA-2732 after 47 hrs by broth microdilution method; assay type: functional; conditions: ATCC MYA-2732, 47 h; how it was run: as §4
Rhizopus arrhizus = assay: Antifungal activity against Rhizopus oryzae NBRC 31005 after 24 hrs by broth microdilution method; assay type: functional; conditions: NBRC 31005, 24 h; how it was run: as §1
Cryptococcus neoformans [7] = assay: Antifungal activity against Cryptococcus neoformans ATCC 90112 after 72 hrs by broth microdilution method; assay type: functional; conditions: ATCC 90112, 72 h
How it was run: (§6)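 CLSI M27-A2 (yeasts) or M38-A (A. fumigatus) broth microdilution in RPMI 1640 buffered to pH 7.0 with 0.165 M MOPS. Final inocula were 0.65–2.5 × 10^3 CFU/ml for yeasts and 0.87–3.8 × 10^4 CFU/ml for filamentous fungi. Incubation was at 35°C for about 48 h (72 h for C. neoformans). MIC was the lowest concentration giving a prominent (~50%) turbidity drop versus growth control; amphotericin B required complete inhibition.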

Candida albicans [8] = assay: Antifungal activity against Candida albicans ATCC MYA-574 after 47 hrs by broth microdilution method; assay type: functional; conditions: ATCC MYA-574, 47 h; how it was run: as §4
Pichia kudriavzevii = assay: Antifungal activity against Candida krusei IFO 0584 after 48 hrs by broth microdilution method; assay type: functional; conditions: IFO 0584, 48 h; how it was run: as §1
Candida albicans [9] = assay: Antifungal activity against Candida albicans TIMM 1623 infected ICR mouse after 6 days; assay type: functional; conditions: TIMM 1623, 144 h; how it was run: as §3
Aspergillus flavus = assay: Antifungal activity against Aspergillus flavus NBRC 6343 after 48 hrs by broth microdilution method; assay type: functional; conditions: NBRC 6343, 48 h; how it was run: as §1
Aspergillus fumigatus [10] = assay: Antifungal activity against Aspergillus fumigatus IFM 46895 infected ICR mouse after 6 days; assay type: functional; conditions: IFM 46895, 144 h; how it was run: as §3
Nakaseomyces glabratus = assay: Antifungal activity against Candida glabrata clinical isolates after 48 hrs by broth microdilution method; assay type: functional; how it was run: as §5
Aspergillus fumigatus [11] = assay: Antifungal activity against Aspergillus fumigatus IFM 46895 after 48 hrs by broth microdilution method; assay type: functional; conditions: IFM 46895, 48 h; how it was run: as §1
Cryptococcus neoformans [12] = assay: Antifungal activity against Cryptococcus neoformans TIMM 0354 after 72 hrs by broth microdilution method; assay type: functional; conditions: TIMM 0354, 72 h; how it was run: as §6
Aspergillus fumigatus [13] = assay: Antifungal activity against Aspergillus fumigatus IFM 49895 after 48 hrs by broth microdilution method; assay type: functional; conditions: IFM 49895, 48 h; how it was run: as §1
[14] = system: Meyerozyma guilliermondii; assay: Antifungal activity against Candida guilliermondii IFO 10279 after 48 hrs by broth microdilution method; assay type: functional; conditions: IFO 10279, 48 h; how it was run: as §1
Aspergillus fumigatus [15] = assay: Antifungal activity against Aspergillus fumigatus IFM 46895 infected ICR mouse assessed as delay in mortality of mouse at 1 mg/kg after 6 days; assay type: functional, organism-based; parameters: dose 1 mg/kg; how it was run: as §3
Candida albicans [16] = assay: Antifungal activity against Candida albicans ATCC MYA-575 after 47 hrs by broth microdilution method; assay type: functional; conditions: ATCC MYA-575, 47 h; how it was run: as §2
Cryptococcus neoformans [17] = assay: Antifungal activity against Cryptococcus neoformans ATCC 90112 infected ICR mouse after 9 days; assay type: functional; conditions: ATCC 90112, 216 h; how it was run: as §3

SMILES | MFC (Saccharomyces cerevisiae) [µg/mL] | MIC (Saccharomyces cerevisiae) [µg/mL] | MIC (Candida albicans [1]) [µg/mL] | MFC (Candida albicans [2]) [µg/mL] | MIC (Candida albicans [2]) [µg/mL] | MFC (Fusarium solani) [µg/mL] | MIC (Fusarium solani) [µg/mL] | MIC (Candida albicans [4]) [µg/mL] | MIC50 [5] [µg/mL] | MIC90 [5] [µg/mL] | MFC (Aspergillus niger) [µg/mL] | MIC (Aspergillus niger) [µg/mL] | MIC (Candida albicans [6]) [µg/mL] | MFC (Rhizopus arrhizus) [µg/mL] | MIC (Rhizopus arrhizus) [µg/mL] | MFC (Cryptococcus neoformans [7]) [µg/mL] | MIC (Cryptococcus neoformans [7]) [µg/mL] | MIC (Candida albicans [8]) [µg/mL] | MFC (Pichia kudriavzevii) [µg/mL] | MIC (Pichia kudriavzevii) [µg/mL] | other results
CCCCCOc1ccc(-c2cc(-c3ccc(C(=O)N[C@H]4C[C@@H](O)[C@@H](O)NC(=O)[C@@H]5[C@@H](O)[C@@H](C)CN5C(=O)[C@H]([C@H](O)CC(N)=O)NC(=O)[C@H]([C@H](O)[C@@H](O)c5ccc(O)c(OS(=O)(=O)O)c5)NC(=O)[C@@H]5C[C@@H](O)CN5C(=O)[C@H]([C@@H](C)O)NC4=O)cc3)no2)cc1 [MICAFUNGIN] (X1-[Orn(4R-OH,5R-OH)]T[Hyp][hTyr(3S-OH,4S-OH,3'-OSO3H)][Gln(3R-OH)][Pro(3S-OH,4S-Me)]; lactam 1-C) | 1 (≈ 0.787 µM) | 0.5 (≈ 0.394 µM) | 0.0625 (≈ 0.0492 µM) | 4 (≈ 3.15 µM) | 0.0625 (≈ 0.0492 µM) | > 64 | > 64 | 0.0625 (≈ 0.0492 µM) | 1 (≈ 0.787 µM) | 1 (≈ 0.787 µM) | > 64 | 0.0313 (≈ 0.0246 µM) | 0.125 (≈ 0.0984 µM) | > 64 | > 64 | > 64 | > 64 | 0.0625 (≈ 0.0492 µM) | 0.25 (≈ 0.197 µM) | 0.125 (≈ 0.0984 µM) | Activity (Candida albicans [3]): Active; ED50 (Candida albicans [9]): 0.182 mg/kg; MFC (Aspergillus flavus): > 64 µg/mL; MIC (Aspergillus flavus): 0.0625 µg/mL (≈ 0.0492 µM); ED50 (Aspergillus fumigatus [10]): 0.699 mg/kg; MIC50 (Nakaseomyces glabratus): 0.0625 µg/mL (≈ 0.0492 µM); MIC90 (Nakaseomyces glabratus): 0.0625 µg/mL (≈ 0.0492 µM); MFC (Aspergillus fumigatus [11]): > 64 µg/mL; MIC (Aspergillus fumigatus [11]): 0.0313 µg/mL (≈ 0.0246 µM); MFC (Cryptococcus neoformans [12]): > 64 µg/mL; MIC (Cryptococcus neoformans [12]): > 64 µg/mL; MFC (Aspergillus fumigatus [13]): > 64 µg/mL; MIC (Aspergillus fumigatus [13]): 0.0313 µg/mL (≈ 0.0246 µM); MFC [14]: 8 µg/mL (≈ 6.3 µM); MIC [14]: 0.5 µg/mL (≈ 0.394 µM); Activity (Aspergillus fumigatus [15]): Active; MIC (Candida albicans [16]): 0.125 µg/mL (≈ 0.0984 µM)
N=C(N)c1ccc(OCCCC2CCN(CCCOc3ccc(C(=N)N)cc3)CC2)cc1 | > 64 | > 64 | 0.001 (≈ 0.00229 µM) | > 64 | 0.001 (≈ 0.00229 µM) | > 64 | 0.125 (≈ 0.286 µM) | 0.0005 (≈ 0.00114 µM) | 0.002 (≈ 0.00457 µM) | 0.0039 (≈ 0.00891 µM) | 0.0625 (≈ 0.143 µM) | 0.0625 (≈ 0.143 µM) | 0.001 (≈ 0.00229 µM) | > 64 | > 64 | 0.0313 (≈ 0.0715 µM) | 0.0078 (≈ 0.0178 µM) | 0.001 (≈ 0.00229 µM) | 0.002 (≈ 0.00457 µM) | 0.001 (≈ 0.00229 µM) | ED50 (Candida albicans [9]): 0.00755 mg/kg; MFC (Aspergillus flavus): 8 µg/mL (≈ 18.3 µM); MIC (Aspergillus flavus): 0.5 µg/mL (≈ 1.14 µM); ED50 (Aspergillus fumigatus [10]): 0.391 mg/kg; MIC (Nakaseomyces glabratus): 0.0039 µg/mL (≈ 0.00891 µM); MIC50 (Nakaseomyces glabratus): 0.0039 µg/mL (≈ 0.00891 µM); MIC90 (Nakaseomyces glabratus): 0.0078 µg/mL (≈ 0.0178 µM); ED50 (Cryptococcus neoformans [17]): 0.117 mg/kg; MFC (Aspergillus fumigatus [11]): > 64 µg/mL; MIC (Aspergillus fumigatus [11]): 0.0625 µg/mL (≈ 0.143 µM); MFC (Cryptococcus neoformans [12]): 0.0156 µg/mL (≈ 0.0356 µM); MIC (Cryptococcus neoformans [12]): 0.0039 µg/mL (≈ 0.00891 µM); MFC (Aspergillus fumigatus [13]): > 64 µg/mL; MIC (Aspergillus fumigatus [13]): 0.5 µg/mL (≈ 1.14 µM); MFC [14]: 0.0078 µg/mL (≈ 0.0178 µM); MIC [14]: 0.002 µg/mL (≈ 0.00457 µM); Activity (Aspergillus fumigatus [15]): Active; MIC (Candida albicans [16]): 0.001 µg/mL (≈ 0.00229 µM)
